Activity calls are given as the source filed them. The rule behind the calls is not given here.
What was measured:
SiHa [1] = assay: Induction of cell cycle arrest in human SiHa cells assessed as accumulation of cells at G2/M phase at 0.60 uM after 24 hrs by propidium iodide staining based flow cytometry (reference value: 29.71%); format: functional; settings: dose 0.6 µM
SiHa [2] = assay: Induction of cell cycle arrest in human SiHa cells assessed as accumulation of cells at G0/G1 phase at 0.60 uM after 24 hrs by propidium iodide staining based flow cytometry (reference value: 42.28%); format: functional; settings: dose 0.6 µM
Quadruplex DNA [3] = assay: Binding affinity to c-myc promoter G-quadruplex/i-motif in human Raji cells assessed as reduction in c-myc mRNA transcription incubated for 24 hrs; format: cell-based; settings: dose microM 0.16-2.5, time 24.0 hrs
Huh-7 = assay: Antiproliferative activity against human Huh-7 cells after 48 hrs by MTT assay; format: functional, cell-based; settings: Huh-7, 48 h
Method in brief: (§1)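 Cells seeded at 5.0×10^3 per well, pre-incubated 12 h at 37 °C, 5% CO2, then exposed to compounds for 48 h; DMSO-only control. MTT (2.5 mg/mL) added for 4 h, formazan dissolved in DMSO, absorbance at 570 nm. Each dose tested in triplicate; IC50 from percentage survival relative to negative control.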

HeLa = assay: Antiproliferative activity against human Hela cells after 48 hrs by MTT assay; format: functional, cell-based; method in brief: as §1
Quadruplex DNA [4] = assay: Binding affinity to c-myc promoter G-quadruplex/i-motif in human SiHa cells assessed as reduction in c-myc expression at 2.5 uM incubated for 24 hrs by Western blot analysis; format: cell-based; set-up: scale not given: the % may be the effect or the level left
Method in brief: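 SiHa cells treated 24 h at 0, 0.625, 1.25 and 2.5 μM, then lysed in buffer with 1 mM PMSF. Protein measured by BCA, equal loads run on 8% gel and blotted to PVDF. Probed with anti-c-MYC and anti-β-actin (loading control), HRP anti-rabbit secondary, chemiluminescence read-out.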

Raji = assay: Antiproliferative activity against human Raji cells after 48 hrs by MTT assay; format: functional, cell-based
SiHa [5] = assay: Induction of cell cycle arrest in human SiHa cells assessed as accumulation of cells at G2/M phase at 0.30 uM after 24 hrs by propidium iodide staining based flow cytometry (reference value: 29.71%); format: functional; settings: dose 0.3 µM
Quadruplex DNA [6] = assay: Stabilization of 5'-FAM/3'-TAMRA labeled c-myc promoter G-quadruplex DNA FPu22T (unknown origin) assessed as change in melting temperature at 1 uM by FRET assay (reference value: 66.5 degreeC); format: nucleic-acid assay
Method in brief: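 FRET melting of dual FAM/TAMRA-labelled FPu22T annealed in 10 mM Tris-HCl pH 7.4 with KCl. Final 0.2 µM DNA with or without ligand. Excitation 470 nm, emission 530 nm, read every 1 °C over 37–99 °C on a real-time PCR cycler. ΔTm = Tm(DNA+ligand) − Tm(DNA).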

[7] = Stabilization of 5'-FAM/3'-TAMRA labeled hairpin DNA F10T (unknown origin) assessed as change in melting temperature at 1 uM by FRET assay (reference value: 59.1 degreeC)
[8] = Stabilization of c-myc promoter i-motif DNA Py33 (unknown origin) assessed as decrease in negative peak intensity at pH 5.5 measured at 260 nanometer by CD spectroscopy
Method in brief: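 Py33 at 1 µM in 1× BPES pH 5.5 (pH 6.8 random-coil reference), with or without ligand. Annealed at 95 °C for 5 min, cooled, kept at 4 °C overnight. CD spectra in a 4 mm cuvette over 230–350 nm, three scans averaged, buffer-corrected; peaks followed at 288 and 260 nm.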

SiHa [9] = assay: Induction of apoptosis in human SiHa cells assessed as early apoptotic cells at 1.2 uM after 24 hrs by annexin V/FITC-propidium iodide staining-based flow cytometric method ( Rvb = 0.3%); format: functional
SiHa [10] = assay: Induction of apoptosis in human SiHa cells assessed as decrease in caspase-7 level incubated for 24 hrs by Western blot analysis; format: functional, cell-based; settings: dose microM 0.6-2.4, time 24.0 hrs
[11] = Stabilization of c-myc promoter i-motif DNA Py33 (unknown origin) assessed as effect on melting temperature at 5 uM by CD spectroscopy
Method in brief: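 CD melting: Py33 at 1 µM in 1× BPES pH 6.4, with or without ligand. Annealed at 95 °C for 5 min, slowly cooled, then heated at 1 °C/min while monitoring 260 nm. Tm obtained by curve fitting.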

[12] = Toxicity in BALB/c nude mouse xenografted with human SiHa cells assessed as effect on kidney weight at 15 mg/kg, ip administered once per 2 days for 18 days; format: organism-based; settings: in vivo, 432 h, time 18 day
Method in brief: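 SiHa tumour fragments passaged from donor mice implanted in the underarm of female BALB/c nude mice (six per group). Compound given at 15 mg/kg ip once every two days for 18 days, with saline and cisplatin 0.2 mg/kg control groups. Body weight recorded every two days; at day 18 mice were sacrificed and organs weighed.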

IC50 (Huh-7): 160 nM | IC50 (HeLa): 450 nM | ΔTm (Quadruplex DNA [6]): 9.9 °C | ΔTm [7]: 4.5 °C | Activity [8]: Active | Activity [11]: Active
Compound: Cc1ccc2nc3ccc(C)cc3c(NCCCNCCNCCCNc3c4cc(C)ccc4nc4ccc(C)cc34)c2c1
Activity (SiHa [1]): 56.91% | Activity (SiHa [2]): 16.87% | Activity (Quadruplex DNA [3]): Dose-dependent effect | Activity (Quadruplex DNA [4]): < 73.9% | Activity (Raji): Active | Activity (SiHa [5]): 42.47% | Activity (SiHa [9]): 43.2% | Activity (SiHa [10]): Dose-dependent effect | Activity [12]: Non-Toxic

From ChEMBL document CHEMBL4725346, “Syntheses and Evaluation of New Bisacridine Derivatives for Dual Binding of G-Quadruplex and i-Motif in Regulating Oncogene c-myc Expression” (J Med Chem, 2020)
